Bioassay records (PubChem BioAssay)
ABCB1 block: inhibitors of human ABCB1 transporter, ABCG2 counter-screen. P08183. AID 1326. inhibition, % at 6.6 µM. 190,000 compounds, 0.067% hits. CCRF-Adr cells, JC-1 efflux, flow cytometry; in the data active = inhibition above about 40%;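 also: higher value means more JC-1 retained so stronger ABCB1 efflux block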
Target sequence (P08183 whole entry, looked up): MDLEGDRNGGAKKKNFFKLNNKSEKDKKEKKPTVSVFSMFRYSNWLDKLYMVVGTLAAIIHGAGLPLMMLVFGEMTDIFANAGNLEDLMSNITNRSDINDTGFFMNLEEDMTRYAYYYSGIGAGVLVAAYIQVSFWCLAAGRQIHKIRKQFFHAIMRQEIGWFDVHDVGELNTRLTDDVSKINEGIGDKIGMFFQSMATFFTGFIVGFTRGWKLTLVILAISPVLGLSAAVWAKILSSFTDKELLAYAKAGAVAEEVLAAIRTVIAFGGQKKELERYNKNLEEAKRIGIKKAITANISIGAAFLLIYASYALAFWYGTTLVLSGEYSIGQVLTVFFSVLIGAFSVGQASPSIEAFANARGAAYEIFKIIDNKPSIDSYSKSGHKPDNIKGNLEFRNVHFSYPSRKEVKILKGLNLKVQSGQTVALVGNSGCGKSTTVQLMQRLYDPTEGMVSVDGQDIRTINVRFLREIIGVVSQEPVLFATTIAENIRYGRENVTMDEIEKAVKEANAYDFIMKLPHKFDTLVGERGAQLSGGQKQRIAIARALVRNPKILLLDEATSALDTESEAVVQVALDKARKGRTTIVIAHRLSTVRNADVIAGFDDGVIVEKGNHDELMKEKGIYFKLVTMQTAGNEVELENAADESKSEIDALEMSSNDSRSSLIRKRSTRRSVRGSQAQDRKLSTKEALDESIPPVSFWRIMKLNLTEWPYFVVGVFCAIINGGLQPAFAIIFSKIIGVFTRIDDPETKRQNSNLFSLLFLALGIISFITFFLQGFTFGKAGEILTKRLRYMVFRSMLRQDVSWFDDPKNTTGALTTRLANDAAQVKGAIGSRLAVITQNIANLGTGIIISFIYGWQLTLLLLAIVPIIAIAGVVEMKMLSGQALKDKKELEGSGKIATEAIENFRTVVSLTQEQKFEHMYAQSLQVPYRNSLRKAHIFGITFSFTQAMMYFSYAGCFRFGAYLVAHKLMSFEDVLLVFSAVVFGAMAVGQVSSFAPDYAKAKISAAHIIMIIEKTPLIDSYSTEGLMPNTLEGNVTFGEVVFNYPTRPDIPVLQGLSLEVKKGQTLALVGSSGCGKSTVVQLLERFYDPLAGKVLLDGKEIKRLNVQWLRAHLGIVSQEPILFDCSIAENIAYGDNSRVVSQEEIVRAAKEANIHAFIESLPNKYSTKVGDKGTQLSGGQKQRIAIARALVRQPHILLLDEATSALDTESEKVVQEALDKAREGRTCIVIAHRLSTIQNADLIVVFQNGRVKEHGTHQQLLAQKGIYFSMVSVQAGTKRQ
MEKK2mut PB1 HTS: signal of MEK5 binding to mutant human MEKK2 PB1 domain; bead flow cytometry, Alexa488-MEK5 binding to MEKK2 mutant; percent response, % at 10 µM; 290,000 compounds, 0.35% hits; AID 1530; in the data active = percent response above about 24%, passing the limit was not always enough
Efflux pump mplx: inhibitors of Candida antifungal efflux pumps expressed in yeast; S. cerevisiae Candida pump triplex, Nile Red efflux; inhibition, % at 10 µM; 330,000 compounds, 0.44% hits; AID 485275;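 active = plate passing quality check with inhibition over a set limit, or well fluorescence over plate mean plus 4 SD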;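 also: Nile Red retained in pooled yeast measured as flow cytometry median fluorescence; higher means more Nile Red kept so more efflux inhibition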
ABCG2 inh: inhibitors of human ABCG2 transporter, ABCB1 counter-screen; IgMXP3 cells, JC-1 efflux, flow cytometry; inhibition, % at 6.6 µM; 190,000 compounds, 0.1% hits;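 active = inhibition above 80%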
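Test system: IgMXP3 (ABCG2) plus far-red-tagged CCRF-Adr (ABCB1) cells. Reagent: JC-1 dye as substrate. Timing: 10 min exposure at 25 °C with rotation, no wash. Measured by: flow cytometric JC-1 green MFI at 530 nm. Read-out: percent efflux inhibition, scaled nicardipine 100% to DMSO 0%. Control set: nicardipine and DMSO wells.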
MEKK2 WT-MEK5: raises or lowers MEK5 binding to wildtype human MEKK2 PB1 domain; bead flow cytometry, Alexa488-MEK5 binding to MEKK2 WT; actives lie on both sides; Q9Y2U5; 290,000 compounds, 1.1% hits; binding response (% of control), % at 10 µM; in the data active = binding response below about 67% or above about 130%
MEKK3 PB1 HTS: modulators (inhibitors or enhancers) of MEK5 binding to human MEKK3 PB1 domain | bead-based flow cytometry, Alexa488-MEK5 binding to MEKK3; actives lie on both sides; 0 = blocked by unlabeled MEK5, 100 = vehicle | binding response (% of control), % at 10 µM | 290,000 compounds, 1.4% hits | AID 1529;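 active = binding response more than 3 SD above or below the average of its plate-row segment, actives on both sides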;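 also: Alexa488 bead fluorescence after subtracting the streptavidin-only scavenger bead signal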
MEKK2wt confirm: raises or lowers MEK5 binding to wildtype human MEKK2, retest; shares compounds with MEKK3 PB1 HTS; bead flow cytometry, Alexa488-MEK5 binding to MEKK2 WT; actives lie on both sides; binding response (% of control), % at 10 µM; 5,900 compounds, 2.4% hits; AID 1892; in the data active = binding response below about 16% or above about 210%; inactive = in between
MEKK2mut confirm: signal of MEK5 binding to mutant human MEKK2, retest | shares compounds with MEKK3 PB1 HTS | bead flow cytometry, Alexa488-MEK5 binding to MEKK2 mutant | percent response, % at 10 µM | 5,900 compounds, 2% hits; in the data active = percent response mostly above about 71%, no sharp cut-off; inactive = mostly below about 38%;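 also: higher means compound restores mutant binding toward wildtype level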
MEKK3-MEK5 inh: MEKK3-MEK5 PB1 inhibition, single concentration confirmation | bead flow cytometry, Alexa488-MEK5 binding to MEKK3; stronger effect = lower value | shares compounds with MEKK3 PB1 HTS | binding response (% of control), % at 10 µM | 5,900 compounds, 1.8% hits;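 active = binding response below 72% of control, or above a set upper limit, though filed actives all read lower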
A number is an active result; i = inactive; nt = no result shown; [ ] = dose if it differs, or a comment. Compounds with a hit are over-represented: about 2.5% of the library has one in this group of screens.

SMILES | ABCB1 block | MEKK2mut PB1 HTS | Efflux pump mplx | ABCG2 inh | MEKK2 WT-MEK5 | MEKK3 PB1 HTS | MEKK2wt confirm | MEKK2mut confirm | MEKK3-MEK5 inh
COc1cccc(NC(=O)C2CCCN2C(=O)Nc2ccccc2F)c1 (stereo not drawn) | i | i | i | i | -2.0[inhibitor] | 1.0[inhibitor] | i | i | i
CC[n+]1ccccc1/C=C1\Sc2ccc(C)cc2N1C | nt | i | i | nt | i | i | nt | nt | nt
O=C1CCC([N+](=O)[O-])C(c2cc3c(cc2Br)OCO3)N1 (stereo not drawn) | i | i | i | i | i | 156.0 | i | i | i
CCOc1cc(S(=O)(=O)NCc2ccc3c(c2)OCO3)c(C)cc1C | i | i | i | i | i | i | nt | nt | nt
Cc1nc2sccn2c(=O)c1CCN1CCC(=C(c2ccccc2)c2ccc(F)cc2)CC1 | i | i | i | i | 157.0 | i | i | i | i
O=C(Nc1ccc(OCC(=O)N2CCC(Cc3ccccc3)CC2)cc1)c1ccco1 | i | i | i | i | i | 67[inhibitor] | i | i | i
C=CCOc1ccc(-c2n[nH]c(=S)o2)cc1 | i | i | i | i | i | 131.0 | i | i | i
Cc1ccc(S(=O)(=O)N2CCC(C(=O)Nc3nnc(C)s3)CC2)cc1 | nt | i | i | nt | i | i | nt | nt | nt
CCOC(=O)c1sc2nc(C(C)C)c3c(c2c1N)CCC3 | i | i | i | i | i | 138 | i | i | i
CCOC(=O)N/N=C/c1cn(CCCOc2ccccc2)c2ccccc12 | i | i | i | i | i | 140.0 | i | i | i
Clc1ccc(COc2cccc(CNCc3ccncc3)c2)cc1 | i | i | i | i | i | i | nt | nt | nt
CN(C)CCCN(C(=O)CCc1ccccc1)c1nc2ccc(Br)cc2s1 | i | i | i | i | 233 | i | i | i | i
O=C(Nc1cccc(NC(=O)c2cccs2)c1)c1ccc2c(c1)OCCO2 | i | i | i | i | i | i | nt | nt | nt
Cc1ccc(C(=O)n2nnc3ccccc32)cc1 | nt | i | i | nt | i | i | nt | nt | nt
CN(C)CCN(C(=O)CCc1ccccc1)c1nc2c(F)cc(F)cc2s1 | i | i | i | i | i | i | nt | nt | nt
Cc1ccc(C)c2[nH]c(=O)c(CN(CCN3CCCC3)C(=O)Nc3cccc(Cl)c3)cc12 | i | 41.0 | i | i | 153.0 | i | i | i | i
CC(=O)C1=C(O)C(=O)N(Cc2ccco2)C1c1cccc(F)c1 (stereo not drawn) | i | i | i | i | i | 129 | i | i | i
COc1ccc(NC(=O)COC(=O)CNS(=O)(=O)c2ccc(F)c(F)c2F)cc1OC | i | i | i | i | i | 135 | i | i | i
COc1cccc(CNC(=O)CCCCCn2c(=S)[nH]c3ccc(N4CCOCC4)cc3c2=O)c1 | i | i | i | i | i | 130.0 | i | i | i
O=C1CCC(C(=O)N2CCCCO2)CN1Cc1cccc(F)c1 (stereo not drawn) | nt | i | i | nt | i | i | nt | nt | nt
COc1ccc(-c2csc(NC(=O)C3CCCCN3S(=O)(=O)c3ccccc3)n2)cc1 (stereo not drawn) | i | i | i | i | i | 80[inhibitor] | i | i | i
CCOC(=O)CN(c1ccccn1)S(=O)(=O)c1ccccc1 | i | i | i | i | i | i | nt | nt | nt
COc1ccc(S(=O)(=O)NCCc2nnc3ccc(SCC(=O)Nc4nc(C)cs4)nn23)cc1 | i | i | i | i | i | i | nt | nt | nt
CC(=O)c1cccc(CN2CCC(C(=O)Nc3ccc(-c4cccc(C)c4)cc3)CC2)c1 | nt | i | i | nt | 176.0 | i | i | i | i
COc1ccc(C(=O)NNC(=O)c2ccc(C(C)(C)C)cc2)cc1 | i | i | i | i | 2.0[inhibitor] | 1.0[inhibitor] | i | i | i
SMILES | ABCB1 block | MEKK2mut PB1 HTS | Efflux pump mplx | ABCG2 inh | MEKK2 WT-MEK5 | MEKK3 PB1 HTS | MEKK2wt confirm | MEKK2mut confirm | MEKK3-MEK5 inh
CS(=O)(=O)N1CCCC(C(=O)Nc2ccc3c(c2)OCCO3)C1 (stereo not drawn) | i | i | i | i | i | i | nt | nt | nt
CCC(=O)N/N=C(\C)CC(=O)Nc1ccccc1-c1ccccc1 | i | i | i | i | i | i | nt | nt | nt
Cc1c(Cl)ccc2c(C(=O)NCCN3CCCCC3)cc(-c3ccccn3)nc12 | i | i | i | i | 166 | i | i | i | i
COc1ccc(OC)c(N(CC(=O)NCC2CCCO2)S(=O)(=O)c2ccccc2)c1 (stereo not drawn) | nt | i | i | nt | i | i | nt | nt | nt
CN(C)/C=N/c1cc(=O)n(C)c(=O)n1Cc1ccccc1 | i | i | nt | i | i | i | nt | nt | nt
O=C1CC(c2ccccc2)c2cccc(F)c21 (stereo not drawn) | nt | i | i | nt | i | i | nt | nt | nt
Cc1c(N2C(=O)c3ccc(Br)cc3C2=O)c(=O)n(-c2ccccc2)n1C | i | i | i | i | 3.0[inhibitor] | 2.0[inhibitor] | i | i | i
O=C(CN1C(=O)NC2(CCc3ccccc32)C1=O)c1ccc2c(c1)OCCO2 (stereo not drawn) | i | i | i | i | i | i | nt | nt | nt
Cc1ccc(OCC(=O)N/N=C/c2cn(Cc3ccccc3)c3ccccc23)cc1 | i | i | i | i | i | 143.0 | i | i | i
COc1ccc(C(=O)CN2Cc3ccccc3C2=N)cc1 | nt | i | i | nt | i | i | nt | nt | nt
CCN(CC)S(=O)(=O)c1ccc2c(c1)c(=O)c(C(=O)NCc1ccco1)cn2C | i | i | i | i | i | 135.0 | i | i | i
